# Screens from PubChem.
# Rows were chosen to be rich in hits. Some 3.5% of all compounds tested hit in one or more screens of this group.
# MrgX1 PAM – human MrgX1 positive allosteric modulation, primary screen; MrgX1-HEK293, Fluo-4 calcium flux, FDSS; hits give high values; B-score at 10 µM; 310,000 tested, 0.63% active;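 active = plate-corrected calcium response at least 3 library SD above typical, normal starting fluorescence, not activating the receptor alone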;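 also: compound read alongside a low EC10 to EC30 dose of BAM8-22 agonist; peak minus trough fluorescence over baseline measured at the second addition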
# MrgX1 ag – human MrgX1 receptor agonism, primary screen; 310,000 tested, 0.44% active; B-score at 10 µM; MrgX1-HEK293 cells, Fluo-4 calcium fluorescence, agonist mode; hits give high values;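 active = calcium response B-score plate-corrected fluorescence ratio at least 3 library SD, with starting fluorescence B-score inside 5 SD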
#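 Material: HEK293 cells stably expressing human MrgX1 receptor | Quantity: 15,000 cells per well | Times: Cells plated overnight, dye loaded 0.5 h 37 °C, 0.5 h room temperature | Measured by: Kinetic Fluo-4 NW fluorescence of intracellular calcium | Control set: Positive and negative controls per plate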
# RGS4 act – RGS4 potentiation or activation; HEK293 M3R/inducible RGS4, carbachol calcium flux Fluo4; hits give low values; B-score at 10 µM; AID 463111; 310,000 tested, 0.92% active;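 active = B-score of the integrated calcium signal more than 4 SD below the library mean, with starting fluorescence not abnormally high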;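 also: negative B-score means reduced calcium response which marks RGS4 activation or potentiation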
#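 Assay system: Inducible-RGS4 HEK293 cells carrying M3 receptor | Schedule: Compound preincubation 20 min at room temperature before agonist | Signal: Kinetic calcium fluorescence imaging with Fluo4-AM dye, 2 µM | Read-out basis: B score from integrated fluorescence ratio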
# RGS4 block – human RGS4 inhibition; HEK293 M3R/RGS4 inducible, Fluo-4 calcium flux; hits give high values; triggered by carbachol at its EC20; B-score at 10 µM; 310,000 tested, 0.45% active;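 active = B-score, a plate-corrected calcium signal, over three deviations above library mean, with baseline fluorescence within five deviations of library mean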;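 also: RGS4 expression induced by doxycycline in cells with stable M3 receptor; B-score is computed from the integrated fluorescence ratio over baseline after carbachol; higher B-score means a larger calcium signal and so more RGS4 inhibition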
# Target sequence (P49798 whole entry, looked up): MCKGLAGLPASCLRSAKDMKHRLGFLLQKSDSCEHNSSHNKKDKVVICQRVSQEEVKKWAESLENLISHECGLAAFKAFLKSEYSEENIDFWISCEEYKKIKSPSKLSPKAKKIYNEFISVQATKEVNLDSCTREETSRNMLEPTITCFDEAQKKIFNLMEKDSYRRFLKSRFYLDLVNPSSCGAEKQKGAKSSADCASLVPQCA
# MrgX1 antag – human MrgX1 receptor antagonism, primary screen; Q96LB2; MRGX1-HEK293 calcium flux, Fluo-4, BAM8-22 antagonism; hits give low values; B-score at 10 µM; 310,000 tested, 1.3% active;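 active = calcium-response B-score plate-corrected more than 3 library SD below zero, starting fluorescence within 5 deviations, no agonist response on first addition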;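 also: peak minus trough fluorescence over baseline after final BAM8-22 challenge near maximal dose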
# RGS4 activ val – RGS4 activation, validation assay; shares compounds with RGS4 act; HEK293 M3R/RGS4 inducible, carbachol calcium flux Fluo4; inhibition, % at 10 µM; 1,100 tested, 89% active; AID 602282;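 active = inhibition above 3 SD of the buffer control wells, cut at about 41% in these data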;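 also: signal is the integrated peak-minus-minimum Fluo4 fluorescence over baseline ratio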
# M3R Ca counter – activity in cells without induced RGS4 expression; inhibition, % at 10 µM; HEK293 M3R non-induced RGS4, Fluo4 calcium flux; after carbachol challenge at its EC90; AID 602283; 1,100 tested, 82% active; shares compounds with RGS4 act;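 active = inhibition exceeding 3 SD of buffer-only control wells, cut at about 26% in these data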;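 also: percent drop in integrated peak-minus-baseline over baseline Fluo4 ratio after carbachol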
# An asterisk follows results filed as active; i = inactive; x = no result given.
SMILES,MrgX1 PAM,MrgX1 ag,RGS4 act,RGS4 block,MrgX1 antag,RGS4 activ val,M3R Ca counter
COc1ccc(CCNC(=O)c2cc3ccccn3n2)c(OC)c1OC,i,i,i,i,i,x,x
Cc1ccc(NC(=S)NC(NC(=O)c2ccccc2C)C(Cl)(Cl)Cl)c(C)c1 (stereo unspecified),i,i,-8.5*,i,i,0,0
CC[C@]1(c2ccccc2)C(=O)N(C(=O)OC)N1C(=O)OC,i,i,i,i,i,x,x
CCCCn1c(-c2csc(C(C)C)c2)n[nH]c1=S,i,i,-9.7*,i,i,92*,60*
COc1ccccc1NS(=O)(=O)c1ccc(NC(=O)N2CCCCC2)cc1,i,i,i,i,i,x,x
Cc1cc(C)cc(N(C(=O)Cc2cccs2)C(C(=O)NC2CCCCC2)c2ccccn2)c1 (stereo unspecified),i,i,i,i,i,x,x
Cn1cc(/C=C/c2cc[n+](C)cc2)c2cc(F)ccc21,i,i,i,i,i,x,x
CC(=O)Nc1ccc(S(=O)(=O)NNC(=O)NC23CC4CC(CC(C4)C2)C3)cc1,i,i,i,i,i,x,x
CCCC(C(=O)NC1CCCC1)N(CC1CCCO1)C(=O)CNS(=O)(=O)c1ccc(F)cc1 (stereo unspecified),i,i,i,i,i,x,x
Oc1ccc(-c2nc3ccccc3s2)c(O)c1,i,i,-7.9*,i,i,0,0
Cc1nc(-c2ccc(S(=O)(=O)Oc3ccc(Cl)cc3Cl)s2)cs1,i,i,-8.4*,i,i,89*,71*
OCCC1CN(Cc2ccc(-c3ccco3)cc2)CCN1Cc1ccsc1 (stereo unspecified),i,i,-7.7*,i,i,74*,84*
CC(C)Nc1nnc(SCC(=O)Nc2ccc3c(c2)C(=O)c2ccccc2C3=O)s1,i,i,-11*,i,i,88*,45*
CCCCn1c(-c2csc(CC)c2)n[nH]c1=S,i,i,-8*,i,i,88*,55*
CCn1c(SCC#N)nc2c(c1=O)C1(CCCC1)Cc1ccccc1-2,i,i,-10*,i,i,69*,84*
Cc1ccc(CN2CCC(c3cc(-c4cccs4)n[nH]3)CC2)cc1,i,i,-17*,i,i,91*,68*
C/C(=N\NC(=O)C1(C)CC1(Br)Br)c1cccc(NC(=O)C(C)(C)C)c1 (stereo unspecified),i,i,i,i,i,x,x
Cn1c(N2CCN(C(=O)NC34CC5CC(CC(C5)C3)C4)CC2)nc2ccccc21,i,i,i,i,i,x,x
Cc1ccc(OCC(=O)O/N=C(\N)Cc2ccc([N+](=O)[O-])cc2)cc1C,i,i,-11*,i,i,0,0
Cc1cc(C)c(C)c(S(=O)(=O)NCC(=O)NCC2CCCCC2)c1C,i,i,i,i,i,x,x
Cn1c(=O)c2sccc2n(Cc2cccc(Br)c2)c1=O,i,i,i,i,i,x,x
COc1ccc(C(=O)Nc2cccc(-c3nnc(-c4ccco4)o3)c2)cc1,i,i,-9.6*,i,i,88*,48*
COCCOC(=O)c1c(C)oc2ccc(OC(=O)c3ccc4c(c3)OCO4)cc12,i,i,-8.4*,i,i,90*,59*
CCCc1nc(SCC(=O)c2ccccc2)c2c(=O)n(C)c(=O)n(C)c2n1,i,i,-7.8*,i,i,94*,91*
CCOC(=O)C1CCCN(C(=O)c2cc(Nc3ccc(OC)c(OC)c3)nc3ccccc23)C1 (stereo unspecified),i,i,i,i,i,x,x
